PubChem BioAssay
The source made the active and inactive calls.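 Rule for the calls, unless noted: active = inhibition of the reporter signal at or above 50%; inactive = inhibition below 50%.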

Experiments:
[1] = inhibitors of TNFa-induced NFkB p65 translocation, primary screen, imaging, HUVEC, MLSMR starter and 10KST1 sets (AID 438;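 active = inhibition above 20% together with a positive visual image hit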;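 note: compound added about 3h40 before a 20 min TNFalpha stimulation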;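 for inhibition: signal is the nuclear over cytoplasmic p65 intensity ratio per well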); conditions: HUVEC TNFa-induced p65 nuclear translocation; cell count: measured here: nuclei count (cytotoxicity indicator), at 2.08 µM; inhibition: at 2 µM, stronger effect = higher value, 0% TNFa-plus-vehicle, 100% no-TNFa wells
[2] = reduction of polyQ htt aggregates in cells – imaging, exon1htt(103Q)mCFP cells, high-content imaging, primary screen (AID 483;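 active = visual image review flags a hit and inhibition of aggregation exceeds 20%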;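 note: compound exposure lasted 3 days before fixation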;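 for nuclei count: percent of the per-plate median nuclei count of sample wells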); conditions: exon1htt(103Q)mCFP cell line, aggregate imaging, at 2 µM; inhibition of aggregation: stronger effect = higher value; nuclei count: measured here: cell count, toxicity
[3] = endothelial E-selectin expression blockers – imaging, HUVEC, immunofluorescence, MLSMR starter and 10KST1 sets, primary screen (AID 487;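 active = visually confirmed hit in the image check and inhibition above 20%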;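 for inhibition: signal is fraction of cell area covered by stained E-selectin grains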;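 for nuclei count: 100% = median nuclei count of all wells on the same plate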); conditions: HUVEC TNFalpha-induced E-selectin immunofluorescence imaging, at 2 µM; inhibition: stronger effect = higher value; nuclei count: measured here: cell number, toxicity
[4] = molecular target: Voltage-gated potassium channel subunit beta-2 (Rattus norvegicus) (UniProt P62483); assay: inhibitors of rat Kvbeta2 reductase activity – biochemical, NADPH fluorescence, primary screen (AID 622;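 active = fluorescence slope higher than the sample average by over 3 SD, cut at about -0.22 in these data, passing the limit was not always enough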;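 note: slope of raw intensity against log time taken from 70 to 1610 s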); conditions: recombinant KvBeta, 4-cyanobenzaldehyde reduction, at 10 µM, stronger effect = higher value
[5] = molecular target: Voltage-gated potassium channel subunit beta-2 (Rattus norvegicus) (UniProt P62483); assay: enhancers of rat Kvbeta2 NADPH turnover – biochemical, NADPH fluorescence, primary screen (AID 623;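 active = NADPH fluorescence slope more negative than the mean of all samples by about 3 SD, 99.7% confidence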;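 note: fluorescence intensity change per second fitted from 20 to 320 s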); conditions: Recombinant KvBeta, NADPH fluorescence decrease slope, 10 min; at 10 µM; stronger effect = lower value
[6] = molecular target: Muscarinic acetylcholine receptor M4 (Homo sapiens) (UniProt P08173); assay: M4-linked GIRK flux change, two-sided – cell-based, HEK293 M4/GIRK, thallium flux, BTC-AM, M4 allosteric agonist project, primary screen (AID 625;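 active = fluorescence slope after compound addition differing from the mean of all tested samples at 99.7% confidence, mostly higher but some lower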;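 note: thallium influx through GIRK channels coupled to M4 in HEK293 cells with BTC-AM dye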); conditions: at 10 µM, actives lie on both sides
Procedure, shortened: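 Material – HEK293 cells with M4 receptor and GIRK channels · Buffer or medium – pH 7.3 thallium assay buffer · Doses – one dose, 10 µM final · Timing – cells overnight at 37 °C, BTC-AM loading 1 h, reads 2 min total · Measured by – kinetic fluorescence with BTC-AM dye · Controls – carbachol and DMSO controls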

[7] = blockers of RIG-like receptor reporter activation – cell-based, Sendai virus stimulus, luciferase, 10K MLSCN set, TLR/RLR signaling modifier project, primary screen (AID 602276;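 active = inhibition at or above 50% at 10 µM; inactive = inhibition below 50%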;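 note: firefly luciferase from ISG56 promoter only with Renilla not read in this screen; 0% = Sendai virus plus DMSO and 100% = medium plus DMSO without virus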); conditions: HEK293 RL24 IRF3 luciferase reporter, at 10 µM, stronger effect = higher value
[8] = TLR3 IRF3 reporter activation blockers – cell-based, poly I:C stimulus, luciferase, 10K MLSCN set, primary screen (AID 602277); conditions: HEK293-TLR3 RL24 IRF3 luciferase reporter, at 10 µM, stronger effect = higher value

Voltage-gated potassium channel subunit beta-2 (Rattus norvegicus), sequence (P62483 whole entry, looked up): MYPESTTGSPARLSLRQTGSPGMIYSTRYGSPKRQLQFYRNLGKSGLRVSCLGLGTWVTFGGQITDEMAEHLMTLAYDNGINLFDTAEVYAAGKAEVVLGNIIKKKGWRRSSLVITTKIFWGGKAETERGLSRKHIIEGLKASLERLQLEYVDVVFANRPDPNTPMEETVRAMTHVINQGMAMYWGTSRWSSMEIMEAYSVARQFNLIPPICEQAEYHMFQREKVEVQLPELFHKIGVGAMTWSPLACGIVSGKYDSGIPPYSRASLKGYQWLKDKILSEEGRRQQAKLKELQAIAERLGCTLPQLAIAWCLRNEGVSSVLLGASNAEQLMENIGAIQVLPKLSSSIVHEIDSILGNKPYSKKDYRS
Muscarinic acetylcholine receptor M4 (Homo sapiens), sequence (P08173 whole entry, looked up): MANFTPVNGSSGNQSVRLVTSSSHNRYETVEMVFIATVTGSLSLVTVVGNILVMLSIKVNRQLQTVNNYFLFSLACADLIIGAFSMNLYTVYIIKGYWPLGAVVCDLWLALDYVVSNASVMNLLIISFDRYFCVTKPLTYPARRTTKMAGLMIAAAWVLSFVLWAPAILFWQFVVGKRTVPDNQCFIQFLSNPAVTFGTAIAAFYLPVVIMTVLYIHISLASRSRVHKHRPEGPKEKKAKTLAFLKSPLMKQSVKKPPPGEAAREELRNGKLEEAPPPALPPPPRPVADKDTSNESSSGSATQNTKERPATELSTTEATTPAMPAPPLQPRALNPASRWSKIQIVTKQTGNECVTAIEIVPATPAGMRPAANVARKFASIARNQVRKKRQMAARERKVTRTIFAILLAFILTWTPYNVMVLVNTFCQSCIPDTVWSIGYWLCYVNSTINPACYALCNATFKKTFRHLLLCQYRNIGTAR

| Structure (SMILES) | cell count [1] | inhibition [1] | inhibition of aggregation [2] | nuclei count [2] [%] | inhibition [3] | nuclei count [3] [%] | fluorescence slope [4] | NADPH fluorescence slope [5] | fluorescence slope [6] | inhibition [7] | inhibition [8] |
| --- | --- | --- | --- | --- | --- | --- | --- | --- | --- | --- | --- |
| O=S(=O)(NC1=NCCC1)c1cccs1 | 524 | -7% (inactive) | 11% (inactive) | 102 | 27.1% (inactive) | 103 | -0.353 (inactive) | -4.6e-05 (inactive) | 0.00585 (inactive) | 8.22% (inactive) | 5.63% (inactive) |
| CC1CN(c2c3c(nc4ncnn24)CCCC3)CC(C)O1 (centres undefined) | 752 | 0% (inactive) | -14.4% (inactive) | 99.9 | -31.5% (inactive) | 106 | -0.481 (inactive) | 3.1e-05 (inactive) | 0.00504 (inactive) | 14.7% (inactive) | 21.5% (inactive) |
| CCc1cc(C)cc(OCCNC(=O)c2ncn[nH]2)c1 | 473 | 3% (inactive) | 3.2% (inactive) | 93.5 | 31.1% (inactive) | 88.4 | -0.592 (inactive) | -1.9e-06 (inactive) | 0.00585 (inactive) | 12% (inactive) | 18.1% (inactive) |
| CC(n1cnnn1)C12CC3CC(CC(C3)C1)C2 (centres undefined) | 555 | 1.3% (inactive) | 0.3% (inactive) | 106 | 16.7% (inactive) | 114 | -0.495 (inactive) | 0.000168 (inactive) | 0.00589 (inactive) | 16.5% (inactive) | 32.3% (inactive) |
| Cc1ccc(Cn2c(C(=O)NCCCN3CCOCC3)cc3sccc32)cc1 | 765 | -5.9% (inactive) | -85.9% (inactive) | 111 | -218% (inactive) | 118 | -0.486 (inactive) | 1.1e-05 (inactive) | 0.00431 (inactive) | 14.1% (inactive) | 31.6% (inactive) |
| Cc1cc(/C=N/n2cnnc2)c(C)n1-c1ccc(Cl)cc1Cl | 485 | 7.6% (inactive) | -10.2% (inactive) | 94.2 | -275% (inactive) | 135 | -0.294 (inactive) | -3e-05 (inactive) | 0.00517 (inactive) | 17.2% (inactive) | 16.7% (inactive) |
| Cc1ccc(C)c(N2C(=O)CN=C2Nc2ccccc2Cl)c1 | 441 | 14.6% (inactive) | 0.8% (inactive) | 96.7 | 18.2% (inactive) | 113 | -0.577 (inactive) | -4.1e-05 (inactive) | 0.00593 (inactive) | 13% (inactive) | 24.3% (inactive) |
| Cc1cc(NC(=O)c2ccc(Cl)cc2)no1 | 206 | 0.8% (inactive) | 41.9% (active) | 92 | -58.4% (inactive) | 83.6 | -0.561 (inactive) | 1.1e-05 (inactive) | 0.00496 (inactive) | -41.1% (inactive) | -168% (inactive) |
| Cc1cc(C)n2nc(C(=O)NCc3ccco3)nc2n1 | 389 | 1.4% (inactive) | 6.6% (inactive) | 103 | -3.3% (inactive) | 109 | -0.582 (inactive) | -4.1e-05 (inactive) | 0.00618 (inactive) | 10.5% (inactive) | 10.8% (inactive) |
